Source: ChEMBL document CHEMBL1139755, “Synthesis and in vitro antibacterial activity of novel methylamino piperidinyl oxazolidinones” (2007)
Values after ≈ are worked out from the molar mass of the structure shown.

Tests used:
Bacillus subtilis = assay: Antibacterial activity against Bacillus subtilis ATCC 6633 by broth microdilution method; type: functional
Method in brief: (§1)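 Endpoint is the minimum inhibitory concentration, determined by broth microdilution against a panel of susceptible Gram-positive strains. Values are reported as a range spanning two concentrations (for example 8–16). Values above the top concentration tested are given as >16.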

[1] = tested on: Staphylococcus epidermidis; assay: Antibacterial activity against Staphylococcus epidermidis ATCC 12228 by broth microdilution method; type: functional; method in brief: as §1
Enterococcus faecalis [2] = assay: Antibacterial activity against Enterococcus faecalis ATCC 29212 by broth microdilution method; type: functional; method in brief: as §1
Enterococcus faecalis [3] = assay: Antibacterial activity against Enterococcus faecalis ATCC 14506 by broth microdilution method; type: functional; method in brief: as §1
Staphylococcus aureus [4] = assay: Antibacterial activity against Staphylococcus aureus ATCC 33591 by broth microdilution method; type: functional; method in brief: as §1
Staphylococcus aureus [5] = assay: Antibacterial activity against Staphylococcus aureus ATCC 29213 by broth microdilution method; type: functional; method in brief: as §1
Staphylococcus aureus [6] = assay: Antibacterial activity against Staphylococcus aureus ATCC 33592 by broth microdilution method; type: functional; method in brief: as §1
Enterococcus faecalis [7] = assay: Antibacterial activity against multidrug resistant Enterococcus faecalis ATCC 700802 by broth microdilution method; type: functional
Enterococcus faecium = assay: Antibacterial activity against vancomycin-resistant Enterococcus faecium ATCC 700221 by broth microdilution method; type: functional
Staphylococcus aureus [8] = assay: Antibacterial activity against Staphylococcus aureus ATCC 25923 by broth microdilution method; type: functional; method in brief: as §1
Staphylococcus aureus [9] = assay: Antibacterial activity against linezolid-resistant Staphylococcus aureus NRS 119 by broth microdilution method; type: functional
Method in brief: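 Linezolid-resistant S. aureus strain obtained from NARSA; minimum inhibitory concentration found by broth microdilution and reported as a concentration range.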

Staphylococcus aureus [10] = assay: Antibacterial activity against methicillin-resistant Staphylococcus aureus ATCC 700699 by broth microdilution method; type: functional
Streptococcus pneumoniae = assay: Antibacterial activity against multidrug-resistant Streptococcus pneumoniae ATCC 700904 by broth microdilution method; type: functional
[11] = tested on: Staphylococcus epidermidis; assay: Antibacterial activity against Staphylococcus epidermidis ATCC 155 by broth microdilution method; type: functional; method in brief: as §1
Streptococcus pyogenes = assay: Antibacterial activity against Streptococcus pyogenes ATCC 14289 by broth microdilution method

Compound | MIC (Bacillus subtilis) | MIC [1] | MIC (Enterococcus faecalis [2]) | MIC (Enterococcus faecalis [3]) | MIC (Staphylococcus aureus [4]) | MIC (Staphylococcus aureus [5]) | MIC (Staphylococcus aureus [6]) | MIC (Enterococcus faecalis [7]) | MIC (Enterococcus faecium) | MIC (Staphylococcus aureus [8]) | MIC (Staphylococcus aureus [9]) | MIC (Staphylococcus aureus [10]) | MIC (Streptococcus pneumoniae) | MIC [11] | MIC (Streptococcus pyogenes)
CC(=O)NC[C@H]1CN(c2ccc(N(C)C3CCN(C(=O)/C=C/c4ccc([N+](=O)[O-])o4)CC3)c(F)c2)C(=O)O1 | 0.5 µg/mL (≈ 0.944 µM) | 1 µg/mL (≈ 1.89 µM) | 2 µg/mL (≈ 3.78 µM) | 4 µg/mL (≈ 7.55 µM) | 1 µg/mL (≈ 1.89 µM) | 2 µg/mL (≈ 3.78 µM) | 1 µg/mL (≈ 1.89 µM) | 8 µg/mL (≈ 15.1 µM) | 1 µg/mL (≈ 1.89 µM) | 2 µg/mL (≈ 3.78 µM) | 2 µg/mL (≈ 3.78 µM) | 1 µg/mL (≈ 1.89 µM) | 0.25 µg/mL (≈ 0.472 µM) | 0.25 µg/mL (≈ 0.472 µM) | 2 µg/mL (≈ 3.78 µM)
CC(=O)NC[C@H]1CN(c2ccc(N(C)C3CCN(C(=O)/C=C/c4c[nH]c5ccccc45)CC3)c(F)c2)C(=O)O1 | 2 µg/mL (≈ 3.75 µM) | 4 µg/mL (≈ 7.5 µM) | 8 µg/mL (≈ 15 µM) | > 16 µg/mL | 8 µg/mL (≈ 15 µM) | > 16 µg/mL | > 16 µg/mL | 8 µg/mL (≈ 15 µM) | 8 µg/mL (≈ 15 µM) | 8 µg/mL (≈ 15 µM) | > 16 µg/mL | 2 µg/mL (≈ 3.75 µM) | 8 µg/mL (≈ 15 µM) | 4 µg/mL (≈ 7.5 µM) | 8 µg/mL (≈ 15 µM)
CC(=O)NC[C@H]1CN(c2ccc(N(C)C3CCNCC3)c(F)c2)C(=O)O1 | > 16 µg/mL | > 16 µg/mL | > 16 µg/mL | > 16 µg/mL | > 16 µg/mL | > 16 µg/mL | > 16 µg/mL | > 16 µg/mL | > 16 µg/mL | > 16 µg/mL | > 16 µg/mL | > 16 µg/mL | > 16 µg/mL | > 16 µg/mL | > 16 µg/mL
CC(=O)NC[C@H]1CN(c2ccc(N3CCOCC3)c(F)c2)C(=O)O1 [LINEZOLID] | 1 µg/mL (≈ 2.96 µM) | 2 µg/mL (≈ 5.93 µM) |  |  | 1 µg/mL (≈ 2.96 µM) |  |  |  |  | 1 µg/mL (≈ 2.96 µM) | > 16 µg/mL | 1 µg/mL (≈ 2.96 µM) |  | 1 µg/mL (≈ 2.96 µM) | 0.5 µg/mL (≈ 1.48 µM)
CC(=O)NC[C@H]1CN(c2ccc(N3CCN(C(=O)CO)CC3)c(F)c2)C(=O)O1 [EPEREZOLID] | 0.5 µg/mL (≈ 1.27 µM) | 2 µg/mL (≈ 5.07 µM) | 2 µg/mL (≈ 5.07 µM) | 2 µg/mL (≈ 5.07 µM) | 1 µg/mL (≈ 2.54 µM) | 2 µg/mL (≈ 5.07 µM) |  | 1 µg/mL (≈ 2.54 µM) |  | 2 µg/mL (≈ 5.07 µM) | > 16 µg/mL | 1 µg/mL (≈ 2.54 µM) | 0.25 µg/mL (≈ 0.634 µM) |  | 0.25 µg/mL (≈ 0.634 µM)
CC(=O)NC[C@H]1CN(c2ccc(N3CCN(Cc4ccc([N+](=O)[O-])o4)CC3)c(F)c2)C(=O)O1 [RANBEZOLID] | 0.25 µg/mL (≈ 0.542 µM) | 0.5 µg/mL (≈ 1.08 µM) |  | 2 µg/mL (≈ 4.33 µM) | 1 µg/mL (≈ 2.17 µM) | 1 µg/mL (≈ 2.17 µM) | 1 µg/mL (≈ 2.17 µM) | 1 µg/mL (≈ 2.17 µM) | 2 µg/mL (≈ 4.33 µM) | 1 µg/mL (≈ 2.17 µM) | > 16 µg/mL | 0.5 µg/mL (≈ 1.08 µM) | 0.25 µg/mL (≈ 0.542 µM) | 0.25 µg/mL (≈ 0.542 µM) | 2 µg/mL (≈ 4.33 µM)
CC(=O)NC[C@H]1CN(c2ccc(N(C)C3CCN(C(=O)/C=C/c4ccco4)CC3)c(F)c2)C(=O)O1 | 2 µg/mL (≈ 4.13 µM) | > 16 µg/mL | > 16 µg/mL | > 16 µg/mL | > 16 µg/mL | > 16 µg/mL | > 16 µg/mL | > 16 µg/mL | 8 µg/mL (≈ 16.5 µM) | > 16 µg/mL | > 16 µg/mL | 8 µg/mL (≈ 16.5 µM) | > 16 µg/mL | > 16 µg/mL | > 16 µg/mL
CC(=O)NC[C@H]1CN(c2ccc(N(C)C3CCN(C(=O)/C=C/c4ccc(CO)o4)CC3)c(F)c2)C(=O)O1 | > 16 µg/mL | > 16 µg/mL | > 16 µg/mL | > 16 µg/mL | > 16 µg/mL | > 16 µg/mL | > 16 µg/mL | > 16 µg/mL | > 16 µg/mL | > 16 µg/mL | > 16 µg/mL | > 16 µg/mL | > 16 µg/mL | > 16 µg/mL | > 16 µg/mL
CC(=O)NC[C@H]1CN(c2ccc(N(C)C3CCN(C(=O)/C=C/c4ccccc4)CC3)c(F)c2)C(=O)O1 | 2 µg/mL (≈ 4.04 µM) | 8 µg/mL (≈ 16.2 µM) | > 16 µg/mL | > 16 µg/mL | 8 µg/mL (≈ 16.2 µM) | 8 µg/mL (≈ 16.2 µM) | 4 µg/mL (≈ 8.09 µM) | 8 µg/mL (≈ 16.2 µM) | 4 µg/mL (≈ 8.09 µM) | 8 µg/mL (≈ 16.2 µM) | > 16 µg/mL | 8 µg/mL (≈ 16.2 µM) | 8 µg/mL (≈ 16.2 µM) | 4 µg/mL (≈ 8.09 µM) | 8 µg/mL (≈ 16.2 µM)
CC(=O)NC[C@H]1CN(c2ccc(N(C)C3CCN(C(=O)/C=C/c4ccc([N+](=O)[O-])cc4)CC3)c(F)c2)C(=O)O1 | 4 µg/mL (≈ 7.41 µM) | 8 µg/mL (≈ 14.8 µM) | > 16 µg/mL | > 16 µg/mL | > 16 µg/mL | > 16 µg/mL | > 16 µg/mL | > 16 µg/mL | > 16 µg/mL | > 16 µg/mL | > 16 µg/mL | 8 µg/mL (≈ 14.8 µM) | > 16 µg/mL | 8 µg/mL (≈ 14.8 µM) | > 16 µg/mL
CC(=O)NC[C@H]1CN(c2ccc(N(C)C3CCN(C(=O)/C=C/c4ccc(O)cc4)CC3)c(F)c2)C(=O)O1 | 2 µg/mL (≈ 3.92 µM) | 8 µg/mL (≈ 15.7 µM) | 4 µg/mL (≈ 7.83 µM) | > 16 µg/mL | 8 µg/mL (≈ 15.7 µM) | > 16 µg/mL | > 16 µg/mL | 8 µg/mL (≈ 15.7 µM) | 8 µg/mL (≈ 15.7 µM) | 8 µg/mL (≈ 15.7 µM) | > 16 µg/mL | 4 µg/mL (≈ 7.83 µM) | 8 µg/mL (≈ 15.7 µM) | 8 µg/mL (≈ 15.7 µM) | 8 µg/mL (≈ 15.7 µM)
CC(=O)NC[C@H]1CN(c2ccc(N(C)C3CCN(C(=O)/C=C/c4ccc5c(c4)OCO5)CC3)c(F)c2)C(=O)O1 | 2 µg/mL (≈ 3.71 µM) | 8 µg/mL (≈ 14.9 µM) | 8 µg/mL (≈ 14.9 µM) | > 16 µg/mL | 8 µg/mL (≈ 14.9 µM) | > 16 µg/mL | > 16 µg/mL | > 16 µg/mL | > 16 µg/mL | > 16 µg/mL | > 16 µg/mL | > 16 µg/mL | > 16 µg/mL | > 16 µg/mL | > 16 µg/mL
CC(=O)NC[C@H]1CN(c2ccc(N(C)C3CCN(C(=O)/C=C/C4CCCCC4)CC3)c(F)c2)C(=O)O1 | 8 µg/mL (≈ 16 µM) | > 16 µg/mL | > 16 µg/mL | 8 µg/mL (≈ 16 µM) | > 16 µg/mL | 8 µg/mL (≈ 16 µM) | 8 µg/mL (≈ 16 µM) | 8 µg/mL (≈ 16 µM) | 8 µg/mL (≈ 16 µM) | 8 µg/mL (≈ 16 µM) | > 16 µg/mL | 4 µg/mL (≈ 7.99 µM) | 8 µg/mL (≈ 16 µM) | 8 µg/mL (≈ 16 µM) | > 16 µg/mL
